Experimental data as given in ChEMBL document CHEMBL1255182, “Methylantcinate A induces tumor specific growth inhibition in oral cancer cells via Bax-mediated mitochondrial apoptotic pathway” (Bioorg Med Chem Lett, 2010).

Legend:
[1] = (§1) Cytotoxicity against human OC2 cells after 24 hrs by MTT assay; format: functional, cell-based; details: OC2, 24 h
Method in brief: (§2)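 Human oral squamous carcinoma lines, from primary tumours of adult male Taiwanese betel quid chewers, exposed to a range of concentrations for 24 h. DMSO control. Viable cells read by MTT reduction to formazan (absorbance). IC50 is the concentration giving a 50% fall in absorbance relative to control.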

[2] = system: OC2; assay: as §1; format: functional, cell-based; method in brief: as §2
[3] = (§3) Cytotoxicity against human OECM1 cells after 24 hrs by MTT assay; format: functional, cell-based; details: OECM1, 24 h; method in brief: as §2
[4] = system: OECM1; assay: as §3; format: functional, cell-based; method in brief: as §2
[5] = Cytotoxicity against human gingival fibroblast at up to 50 uM after 24 hrs by MTT assay
Method in brief: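 Normal human gingival fibroblasts exposed to a range of concentrations for 24 h, with 50 the highest tested. DMSO vehicle control. Viability read by MTT formazan absorbance and compared with control for statistical significance.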

[6] = Induction of apoptosis in human OECM1 cells assessed as early apoptotic cells at 25 uM after 3 hrs by Annexin V-FITC and propidium iodide staining (reference value: 0.69%); format: functional
[7] = Induction of apoptosis in human OECM1 cells assessed as early apoptotic cells at 50 uM after 3 hrs by Annexin V-FITC and propidium iodide staining (reference value: 0.69%); format: functional
[8] = Induction of apoptosis in human OC2 cells assessed as early apoptotic cells at 25 uM after 3 hrs by Annexin V-FITC and propidium iodide staining (reference value: 0.67%); format: functional
[9] = Induction of apoptosis in human OC2 cells assessed as early apoptotic cells at 50 uM after 3 hrs by Annexin V-FITC and propidium iodide staining (reference value: 0.67%); format: functional
[10] = Induction of apoptosis in human OECM1 cells assessed as late apoptotic cells at 25 uM after 3 hrs by Annexin V-FITC and propidium iodide staining (reference value: 5.18%); format: functional
[11] = Induction of apoptosis in human OECM1 cells assessed as late apoptotic cells at 50 uM after 3 hrs by Annexin V-FITC and propidium iodide staining (reference value: 5.18%); format: functional
[12] = Induction of apoptosis in human OC2 cells assessed as late apoptotic cells at 25 uM after 3 hrs by Annexin V-FITC and propidium iodide staining (reference value: 1.92%); format: functional
[13] = Induction of apoptosis in human OC2 cells assessed as late apoptotic cells at 50 uM after 3 hrs by Annexin V-FITC and propidium iodide staining (reference value: 1.92%); format: functional
[14] = Induction of apoptosis in human OECM1 cells assessed as caspase 3 activity at 25 uM after 3 hrs by flow cytometry (reference value: 52.34%); format: functional
[15] = Induction of apoptosis in human OECM1 cells assessed as caspase 3 activity at 50 uM after 3 hrs by flow cytometry (reference value: 52.34%); format: functional
[16] = Induction of apoptosis in human OC2 cells assessed as caspase 3 activity at 25 uM after 3 hrs by flow cytometry (reference value: 48.99%); format: functional
[17] = Induction of apoptosis in human OC2 cells assessed as caspase 3 activity at 50 uM after 3 hrs by flow cytometry (reference value: 48.99%); format: functional
[18] = system: OECM1; assay: Induction of apoptosis in human OECM1 cells assessed as caspase 3 activity at 50 uM by flow cytometry; format: functional, cell-based; details: TDE = time-dependent effect
Method in brief: (§4)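 OC-2 or OEC-M1 OSCC cells exposed to 50 µM for 3 h, 6 h and 9 h to follow caspase-3 activity over time. Activity read by flow cytometry with a specific peptide substrate.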

[19] = Induction of apoptosis in human OC2 cells assessed as cytoplasmic histone-associated DNA fragmentation at 50 uM after 4 hrs by TUNEL assay (reference value: 28.6%); format: functional
Method in brief: (§5)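 After 4 h exposure to 25 or 50 µM or DMSO vehicle, OC-2 and OEC-M1 oral cancer cells were scored for DNA fragmentation by TUNEL labeling with flow cytometry, as % of cells. Mean ± SD of three determinations.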

[20] = Induction of apoptosis in human OC2 cells assessed as cytoplasmic histone-associated DNA fragmentation at 25 uM after 4 hrs by TUNEL assay (reference value: 28.6%); format: functional; method in brief: as §5
[21] = Induction of apoptosis in human OECM1 cells assessed as cytoplasmic histone-associated DNA fragmentation at 50 uM after 4 hrs by TUNEL assay (reference value: 8.15%); format: functional; method in brief: as §5
[22] = Induction of apoptosis in human OECM1 cells assessed as cytoplasmic histone-associated DNA fragmentation at 25 uM after 4 hrs by TUNEL assay (reference value: 8.15%); format: functional; method in brief: as §5
[23] = system: OC2; assay: Induction of apoptosis in human OC2 cells assessed as caspase 3 activity at 50 uM by flow cytometry; format: functional, cell-based; details: TDE = time-dependent effect; method in brief: as §4
[24] = system: OECM1; assay: Induction of apoptosis in human OECM1 cells assessed as PARP cleavage after 6 hrs by Western blotting; format: functional, cell-based
Method in brief: (§6)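 OEC-M1 cells exposed to 10, 25 or 50 µM or DMSO for 6 h. Equal amounts of total lysate immunoblotted for Bcl-2, Bcl-xL, Bax and PARP (116-kDa full-length, 85-kDa cleaved), with β-actin as loading control. Bands quantified as fold of vehicle control after β-actin normalization.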

[25] = system: OECM1; assay: Induction of apoptosis in human OECM1 cells assessed as increase of Bax protein expression after 6 hrs by Western blotting; format: functional, cell-based; method in brief: as §6
[26] = system: OECM1; assay: Induction of apoptosis in human OECM1 cells assessed as decrease of Bcl-2 protein expression after 6 hrs by Western blotting; format: functional, cell-based; method in brief: as §6
[27] = system: OECM1; assay: Induction of apoptosis in human OECM1 cells assessed as decrease of Bcl-xL protein expression after 6 hrs by Western blotting; format: functional, cell-based; method in brief: as §6

## C=C(CC[C@@H](C)[C@H]1CC[C@H]2C3=C(C(=O)C[C@]12C)[C@@]1(C)CCC(=O)[C@@H](C)[C@@H]1CC3)C(C)C(=O)OC (some centres not stated) [METHYLANTCINATE A]
[1]
  IC50: 37.4 µM
[2]
  Activity: Dose-dependent effect
[3]
  IC50: 24.5 µM
[4]
  Activity: Dose-dependent effect
[5]
  Activity: Non-toxic
[6]
  Activity: 59.73%
[7]
  Activity: 62.33%
[8]
  Activity: 15.35%
[9]
  Activity: 9.09%
[10]
  Activity: 23.63%
[11]
  Activity: 27.71%
[12]
  Activity: 13.2%
[13]
  Activity: 14.3%
[14]
  Activity: 66.86%
[15]
  Activity: 87.07%
[16]
  Activity: 59.19%
[17]
  Activity: 69.06%
[18]
  Activity: tde
[19]
  Activity: 52.55%
[20]
  Activity: 41.07%
[21]
  Activity: 57.8%
[22]
  Activity: 56.5%
[23]
  Activity: tde
[24]
  Activity: Dose-dependent effect
[25]
  Activity: Dose-dependent effect
[26]
  Activity: Dose-dependent effect
[27]
  Activity: Dose-dependent effect
